From ChEMBL document CHEMBL1149910, “2-(6-aryl-3(Z)-hexen-1,5-diynyl)anilines as a new class of potent antitubulin agents” (J Med Chem, 2008)

Columns and labels:
Format in all cases: functional
K562 [1] = assay: Cell cycle arrest in human K562 cells assessed as accumulation at G0/G1 phase at 50 uM after 24 hrs by flow cytometry
In short: (§1)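 K-562 human leukemia cells were grown in RPMI 1640 with 10% fetal calf serum, glutamine and penicillin/streptomycin at 37 °C in 5% CO₂. Cells were exposed to compound at 50 µM for 24 h, then pelleted and PBS-washed. They were fixed in ice-cold ethanol for 30 min, treated with 1 mg/mL RNase A at 37 °C for 30 min, and stained with propidium iodide and Triton X-100 for 30 min at room temperature in the dark. Per-phase and sub-G1 percentages came from flow cytometry gating.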

K562 [2] = assay: Cell cycle arrest in human K562 cells assessed as accumulation at S phase at 50 uM after 24 hrs by flow cytometry; in short: as §1
K562 [3] = assay: Cell cycle arrest in human K562 cells assessed as accumulation at G2/M phase at 50 uM after 24 hrs by flow cytometry; in short: as §1
K562 [4] = assay: Cell cycle arrest in human K562 cells assessed as accumulation at sub-G1 phase at 50 uM after 24 hrs by flow cytometry; in short: as §1
K562 [5] = assay: Cytotoxicity against human K562 cells
In short: (§2)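 Tested in the NCI in vitro antitumor screening protocol across a tumor cell line panel. GI₅₀ is the concentration producing a 50% reduction in cell growth.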

HCT-15 = assay: Cytotoxicity against human HCT15 cells; in short: as §2
SNB-75 = assay: Cytotoxicity against human SNB75 cells; conditions: read-out: pGI50 (converted); in short: as §2
UACC-62 = assay: Cytotoxicity against human UACC62 cells; conditions: read-out: pGI50 (converted)
In short: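 NCI in vitro antitumor screening protocol; GI50 taken as the concentration giving 50% reduction in cell growth.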

OVCAR-3 = assay: Cytotoxicity against human OVCAR-3 cells; in short: as §2
MDA-MB-231 [6] = assay: Cytotoxicity against human MDA-MB-231 cells; in short: as §2
MDA-MB-435 = assay: Cytotoxicity against human MDA-MB-435 cells; in short: as §2
MDA-MB-231 [7] = assay: Cell cycle arrest in human MDA-MB-231 cells assessed as accumulation of 2N cells at 2 uM after 24 hrs by flow cytometry
MDA-MB-231 [8] = assay: Cell cycle arrest in human MDA-MB-231 cells assessed as accumulation at sub-G1 phase at 2 uM after 24 hrs by flow cytometry
MDA-MB-231 [9] = assay: Cell cycle arrest in human MDA-MB-231 cells assessed as accumulation of 4N cells at 2 uM after 24 hrs by flow cytometry
MDA-MB-231 [10] = assay: Cell cycle arrest in human MDA-MB-231 cells assessed as accumulation of >4N cells at 2 uM after 24 hrs by flow cytometry
MDA-MB-231 [11] = assay: Cell cycle arrest in human MDA-MB-231 cells assessed as accumulation of 2N cells at 2 uM after 72 hrs by flow cytometry
MDA-MB-231 [12] = assay: Cell cycle arrest in human MDA-MB-231 cells assessed as accumulation at sub-G1 phase at 2 uM after 72 hrs by flow cytometry
MDA-MB-231 [13] = assay: Cell cycle arrest in human MDA-MB-231 cells assessed as accumulation of 4N cells at 2 uM after 72 hrs by flow cytometry
MDA-MB-231 [14] = assay: Cell cycle arrest in human MDA-MB-231 cells assessed as accumulation of >4N cells at 2 uM after 72 hrs by flow cytometry

`CCOC(=O)c1ccccc1C#C/C=C\C#Cc1ccccc1N` was tested, and the Activity (K562 [1]) was 5.9%, the Activity (K562 [2]) was 12.7% and the Activity (K562 [3]) was 81.4%. For the same compound, the Activity (K562 [4]) was 28.68%.

Work on `Nc1ccccc1C#C/C=C\C#Cc1c(F)c(F)c(F)c(F)c1F` yielded a GI50 (K562 [5]) of 15800 nM, a GI50 (HCT-15) of 15800 nM and a GI50 (SNB-75) of 39800 nM. For the same compound, the GI50 (UACC-62) was 12600 nM, the GI50 (OVCAR-3) was 15800 nM and the GI50 (MDA-MB-231 [6]) was 2510 nM. For the same compound, the GI50 (MDA-MB-435) was 15800 nM, the Activity (K562 [1]) was 43.6% and the Activity (K562 [2]) was 38.5%. It also gave an Activity (K562 [3]) of 17.9% and an Activity (K562 [4]) of 27.34%.

For `COc1cc2c(c(OC)c1OC)-c1ccc(OC)c(=O)cc1[C@@H](NC(C)=O)CC2` [COLCHICINE], the GI50 (K562 [5]) was 12.6 nM, the GI50 (HCT-15) was 126 nM and the GI50 (SNB-75) was 25.1 nM. The GI50 (UACC-62) was 25.1 nM, the GI50 (OVCAR-3) was 15.8 nM and the GI50 (MDA-MB-231 [6]) was 316 nM. The GI50 (MDA-MB-435) was 10 nM, the Activity (MDA-MB-231 [7]) was 10.2% and the Activity (MDA-MB-231 [8]) was 23.3%. The Activity (MDA-MB-231 [9]) was 55.2%, the Activity (MDA-MB-231 [10]) was 11.3% and the Activity (MDA-MB-231 [11]) was 6.9%. It also gave an Activity (MDA-MB-231 [12]) of 60%, an Activity (MDA-MB-231 [13]) of 21.6% and an Activity (MDA-MB-231 [14]) of 11.5%.

Work on `Nc1ccccc1C#C/C=C\C#Cc1ccccc1[N+](=O)[O-]` yielded a GI50 (K562 [5]) of 501 nM, a GI50 (HCT-15) of 794 nM and a GI50 (SNB-75) of 12600 nM. The GI50 (UACC-62) was 2000 nM, the GI50 (OVCAR-3) was 3980 nM and the GI50 (MDA-MB-231 [6]) was 398 nM. For the same compound, the GI50 (MDA-MB-435) was 398 nM, the Activity (K562 [1]) was 42.7% and the Activity (K562 [2]) was 41%. It also gave an Activity (K562 [3]) of 16.3% and an Activity (K562 [4]) of 11.13%.

Work on `Nc1ccccc1C#C/C=C\C#CC#C/C=C\C#Cc1ccccc1N` yielded a GI50 (K562 [5]) of 794 nM, a GI50 (HCT-15) of 3980 nM and a GI50 (SNB-75) of 3160 nM. The GI50 (UACC-62) was 2000 nM, the GI50 (OVCAR-3) was 2510 nM and the GI50 (MDA-MB-231 [6]) was 1580 nM. The GI50 (MDA-MB-435) was 3160 nM, the Activity (K562 [1]) was 22.8% and the Activity (K562 [2]) was 25%. The Activity (K562 [3]) was 52.2% and the Activity (K562 [4]) was 9.19%.

For `COc1ccc(/C=C\c2cc(OC)c(OC)c(OC)c2)cc1O` [COMBRETASTATIN A4], the GI50 (K562 [5]) was 31.6 nM, the GI50 (HCT-15) was 31.6 nM and the GI50 (SNB-75) was 794 nM. For the same compound, the GI50 (UACC-62) was 10 nM, the GI50 (OVCAR-3) was 39.8 nM and the GI50 (MDA-MB-231 [6]) was 10 nM. It also gave a GI50 (MDA-MB-435) of 31.6 nM.

In the case of `Nc1ccccc1C#C/C=C\C#Cc1ccccc1OC(F)(F)F`, the GI50 (K562 [5]) is reported as 2510 nM, the GI50 (HCT-15) is reported as 3980 nM and the GI50 (SNB-75) is reported as 2510 nM. For the same compound, the GI50 (UACC-62) was 6310 nM, the GI50 (OVCAR-3) was 3980 nM and the GI50 (MDA-MB-231 [6]) was 5010 nM. The GI50 (MDA-MB-435) was 1260 nM, the Activity (K562 [1]) was 4.5% and the Activity (K562 [2]) was 24.1%. For the same compound, the Activity (K562 [3]) was 71.4% and the Activity (K562 [4]) was 30.55%.

Work on `Nc1ccccc1C#C/C=C\C#Cc1ccc([N+](=O)[O-])cc1` yielded an Activity (K562 [1]) of 35%, an Activity (K562 [2]) of 46.2% and an Activity (K562 [3]) of 18.8%. The Activity (K562 [4]) was 15.78%.

`Nc1ccccc1C#C/C=C\C#Cc1ccccc1F` showed a GI50 (K562 [5]) of 3160 nM, a GI50 (HCT-15) of 5010 nM and a GI50 (UACC-62) of 7940 nM. For the same compound, the GI50 (OVCAR-3) was 3160 nM, the GI50 (MDA-MB-231 [6]) was 10000 nM and the GI50 (MDA-MB-435) was 2000 nM. For the same compound, the Activity (K562 [1]) was 22.1%, the Activity (K562 [2]) was 40.9% and the Activity (K562 [3]) was 37%. For the same compound, the Activity (K562 [4]) was 11.5%.

For `Nc1ccccc1C#C/C=C\C#Cc1ccc(F)cc1F`, the GI50 (K562 [5]) was 5010 nM, the GI50 (HCT-15) was 12600 nM and the GI50 (UACC-62) was 15800 nM. It also gave a GI50 (OVCAR-3) of 6310 nM, a GI50 (MDA-MB-231 [6]) of 15800 nM and a GI50 (MDA-MB-435) of 2510 nM. The Activity (K562 [1]) was 32.5%, the Activity (K562 [2]) was 33.1% and the Activity (K562 [3]) was 34.4%. The Activity (K562 [4]) was 10.04%.
